Measured values published in ChEMBL document CHEMBL1131456, “Synthesis, pharmacological characterization, and quantitative structure-activity relationship analyses of 3,7,9,9-tetraalkylbispidines: derivatives with specific bradycardic activity” (J Med Chem, 1998).

Legend:
[1] = Selectivity quotient (F75/SR75); # means very high (estimated); format: functional
In short: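 Isolated atria in oxygenated buffer at 35 °C. Spontaneously beating right atria gave sinus rate; left atria paced at 2 Hz with 1 ms rectangular pulses gave isometric force of contraction. Cumulative concentration-response curves used up to five concentrations. EC75 (25% decrease from predrug value) was taken as the geometric mean of individual values. Quotient is F75/SR75.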

[2] = system: Rattus norvegicus; assay: In vivo activity in anesthetized rat was measured as the R alpha T-interval of the rat ECG which reflects the time from ventricular excitation to recovery; format: functional, Cardiac ventricle
In short: (§1)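 Male Wistar rats (280–360 g) under urethane (1.25 g/kg ip), intubated and breathing spontaneously. Femoral arterial pressure was recorded with needle-electrode ECG, analysed every 30 s. Compound was given by continuous femoral-vein infusion at 0.1 mL/min, with concentration raised tenfold every 10 min (3 doses). ED75/ED125 is the dose giving a 25% decrease/increase from the predrug value, reported as the geometric mean of individual EDs.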

[3] = species on record: Cavia porcellus; assay: Selectivity quotient (FRP125/SR75); format: functional
In short: (§2)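 Atrial selectivity quotients were calculated from the guinea pig atrial EC values as F75/SR75 and FRP125/SR75.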

[4] = species on record: Cavia porcellus; assay: In vitro activity in guinea pig atria as the functional refractory period (FRP), which is the shortest interval between a double stimulus causing a double contraction.
In short: (§3)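 Isolated guinea pig atria in oxygenated buffer at 35 °C. Right atria beat spontaneously; left atria were paced at 2 Hz with 1 ms rectangular pulses and isometric contractions were recorded. Cumulative concentration–response curves were run with up to five concentrations. EC75/EC125 is the concentration giving a 25% decrease/increase from the predrug value, reported as the geometric mean of individual ECs.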

[5] = species on record: Cavia porcellus; assay: Score point for the selectivity versus additional effect FRP.; format: functional
[6] = species on record: Cavia porcellus; assay: In vitro activity in guinea pig atria was measured as rate of spontaneously beating right atrium (SR) which reflects the activity of the sinus node; format: functional; conditions: Cardiac atrium; in short: as §3
[7] = species on record: Cavia porcellus; assay: Score value indicates decrease of the sinus rate; format: functional
[8] = system: Rattus norvegicus; assay: In vivo activity in anesthetized rat was measured as heart rate which provides information on in vivo bradycardic activity; format: functional; in short: as §1
[9] = species on record: Rattus norvegicus; assay: Total score (SS)
[10] = species on record: Cavia porcellus; assay: Sum of the scores of decrease of the sinus rate and selectivity versus the decrease in force of contraction; format: functional
[11] = Partition coefficient (logP); format: physicochemical; conditions: octanol/water; read-out: logP
In short: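 Lipophilicity was measured by reversed-phase HPLC. Mobile phase was methanol/0.005 M phosphate buffer pH 4 (60/40) with 0.1% SDS and 0.1 M NaClO4, at 23.0 ± 0.5 °C, with UV detection at 205 nm.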

[12] = species on record: Rattus norvegicus; assay: Selectivity quotient (DAP125/HR75)
[13] = species on record: Rattus norvegicus; assay: Selectivity quotient (R&T125/HR75)
[14] = species on record: Rattus norvegicus; assay: Score point for the selectivity versus additional effect R&T interval.; format: functional
[15] = species on record: Rattus norvegicus; assay: Score value indicates desire effect on heart rate; format: functional
[16] = species on record: Rattus norvegicus; assay: Score value indicates selectivity against the undesired effect on diastolic blood pressure; format: functional, Artery
[17] = system: Rattus norvegicus; assay: In vivo activity in anesthetized rat was measured as the diastolic arterial pressure which provides information on the peripheral resistance of the cardiovascular system and selectivity regarding bradycardia; format: functional, Artery; in short: as §1
[18] = species on record: Cavia porcellus; assay: Score value indicates selectivity versus the decrease in force of contraction; format: functional
[19] = species on record: Cavia porcellus; assay: In vitro activity in guinea pig atria was measured as the peak force of contraction (F) of a stimulated left atrium; format: functional; conditions: Cardiac atrium; in short: as §3
[20] = species on record: Cavia porcellus; assay: Selectivity quotient (F75/SR75); format: functional; in short: as §2

| Compound | Selectivity quotient [1] | ED125 [2] [µM/kg] | Selectivity quotient [3] | EC125 [4] [µM] | Score [5] | EC75 [6] [µM] | Score [7] | ED75 [8] [µM/kg] | total score (SS) [9] | Score [10] | logP [11] | Selectivity quotient [12] | Selectivity quotient [13] | Score [14] | Score [15] | Score [16] | ED125 [17] [µM/kg] | Score [18] | EC75 [19] [µM] | Selectivity quotient [20] |
| --- | --- | --- | --- | --- | --- | --- | --- | --- | --- | --- | --- | --- | --- | --- | --- | --- | --- | --- | --- | --- |
| CCCN1CC2CN(CCC)CC(C1)C2(CC)CC | # | 2.1 | 0.43 | 1.52 | 4 | 3.53 | 3 | 12 | 1 | 3 | 3.85 | 0.8 | 0.18 | 5 | 4 | -3 | 10 | 0 | – | – |
| CC(C)N1CC2CN(C(C)C)CC(C1)C2(C)C | # | 18 | 10.2 | 111 | 0 | 10.9 | 2 | 52 | -2 | 0 | 2.48 | 1 | 0.35 | 4 | 1 | -3 | – | -2 | – | – |
| C1CCC(CN2CC3CN(CC4CCCCC4)CC(C2)C32CCCCC2)CC1 | – | 12 | 0.08 | 0.62 | 6 | 7.57 | 3 | 20 | 1 | -3 | 7.43 | >3 | 0.6 | 3 | 3 | -2 | >61 | -6 | 2.65 | 0.35 |
| CCCCN1CC2CN(CC3CCCCC3)CC(C1)C2(C)C | – | 0.96 | 0.55 | 0.48 | 3 | 0.88 | 6 | 5.7 | 4 | 5 | 4.98 | >7 | 0.17 | 5 | 5 | -1 | >41 | -1 | 16.3 | 18.5 |
| CCCCN1CC2CN(CCCC)CC(C1)C2(C)CC (stereo not drawn) | – | 0.61 | 0.17 | 0.54 | 5 | 3.21 | 4 | 4.6 | 1 | -2 | 4.37 | 0.12 | 0.13 | 5 | 6 | -5 | 0.57 | -6 | 1.52 | 0.47 |
| C=CCCN1CC2CN(CCCC)CC(C1)C2(C)C | – | 0.7 | 1.72 | 2.08 | 3 | 1.21 | 5 | 5.9 | 1 | 5 | 3.42 | 0.37 | 0.12 | 5 | 5 | -4 | 2.2 | 0 | 106 | 87.6 |
| CC(C)CN1CC2CN(C(C)C)CC(C1)C21CCCCC1 | – | 0.73 | 1.54 | 1.54 | 3 | 1 | 5 | 5.7 | 4 | 5 | 4.29 | >7 | 0.13 | 5 | 5 | -1 | >41 | 0 | 35.5 | 35.5 |
| CCCCN1CC2CN(CCCC)CC(C1)C2(C)C | – | 0.57 | 0.33 | 1 | 4 | 3 | 4 | 5.3 | -1 | 4 | 3.88 | 0.04 | 0.11 | 5 | 5 | -6 | 0.2 | 0 | 104 | 35 |
| CCCCN1CC2CN(CCCC)CC(C1)C21CCC1 | – | 0.55 | 1.21 | 0.63 | 3 | 0.52 | 6 | 4.7 | 1 | 6 | 4.24 | 0.13 | 0.12 | 5 | 6 | -5 | 0.6 | 0 | 56.1 | 108 |
